Test results taken from ChEMBL document CHEMBL1123853, “A novel class of cardiotonics. Synthesis and pharmacological properties of [4-(substituted-amino)phenyl]pyridazinones and related derivatives” (1987).

Experiments:
[1] = species: Canis familiaris; test: Positive inotropic activity determined in the […](that produced 30% increase in dose- response curves [dP/dt(max)]); type: functional; details: Canis lupus familiaris
How it was run: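 In the anesthetized open-chest dog (mongrel, 7–15 kg, pentobarbital 30 mg/kg iv, ventilated on room air), compounds were given intravenously and LV dP/dtmax was recorded. The dose giving a 30% rise in dP/dtmax was read from the dose-response curves. Results are mean ± SEM (n = 3) or mean ± range (n = 2).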

[2] = tested on: Canis familiaris; test: Inotropic activity determined by evaluating the % change in Cardiac out put (CO)at a dose of 100 ug/kg administered intravenously […]; type: functional, Canis lupus familiaris
How it was run: (§1)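 Mongrel dogs of either sex, 7–15 kg, anesthetized with sodium pentobarbital (30 mg/kg iv), open-chest, intubated and ventilated on room air. Compounds given intravenously. A femoral artery catheter with pressure transducer recorded SBP and DBP. dP/dtmax, right ventricular contractile force, cardiac output and heart rate were also recorded, as % change at each iv dose.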

[3] = tested on: Canis familiaris; test: Inotropic activity determined by evaluating the % change in contractile force (CF) of right ventricle at a dose of 100 ug/kg administered intravenously […]; type: functional, Canis lupus familiaris, Heart right ventricle; how it was run: as §1
[4] = tested on: Canis familiaris; test: Inotropic activity determined by evaluating the % change in Heart Rate (HR) at a dose of 100 ug/kg administered intravenously […]; type: functional, Canis lupus familiaris; how it was run: as §1
[5] = tested on: Canis familiaris; test: Inotropic activity determined by evaluating the % change in Cardiac out put (CO)at a dose of 30 ug/kg administered intravenously […]; type: functional, Canis lupus familiaris; how it was run: as §1
[6] = tested on: Canis familiaris; test: Inotropic activity determined by evaluating the % change in Systolic Blood Pressure (SBP) at a dose of 100 ug/kg administered intravenously […]; type: functional, Canis lupus familiaris, Muscle tissue; how it was run: as §1
[7] = tested on: Canis familiaris; test: Inotropic activity determined by evaluating the % change in contractile force (CF) of right ventricle at a dose of 30 ug/kg administered intravenously […]; type: functional, Canis lupus familiaris, Heart right ventricle; how it was run: as §1
[8] = tested on: Canis familiaris; test: Inotropic activity determined by evaluating the % change in Heart Rate (HR) at a dose of 30 ug/kg administered intravenously […]; type: functional, Canis lupus familiaris; how it was run: as §1
[9] = tested on: Canis familiaris; test: Inotropic activity determined by evaluating the maximum rate of rise in left ventricular pressure at a dose of 30 ug/kg administered intravenously […]; type: functional, Canis lupus familiaris, Muscle tissue; how it was run: as §1
[10] = tested on: Canis familiaris; test: Inotropic activity determined by evaluating the % change in Diastolic Blood Pressure (DBP) at a dose of 100 ug/kg administered intravenously […]; type: functional, Canis lupus familiaris; how it was run: as §1
[11] = tested on: Canis familiaris; test: Inotropic activity determined by evaluating the % change in Systolic Blood Pressure (SBP) at a dose of 30 ug/kg administered intravenously […]; type: functional, Canis lupus familiaris, Muscle tissue; how it was run: as §1
[12] = tested on: Canis familiaris; test: Inotropic activity determined by evaluating the maximum rate of rise in left ventricular pressure at a dose of 100 ug/kg administered intravenously […]; type: functional, Canis lupus familiaris, Muscle tissue; how it was run: as §1
[13] = species: Canis familiaris; test: Positive inotropic in the isolated papillary muscle of the dog.; type: functional, Canis lupus familiaris
How it was run: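 Right ventricular anterior papillary muscle with septum, from mongrel dogs (7–12 kg, pentobarbital 30 mg/kg iv). It was perfused at about 100 mmHg via the septal artery with blood from a heparinized donor dog and paced at 120/min (1 ms pulses, about 1.5× threshold). Isometric tension was recorded. Saline solutions were injected intra-arterially, with amrinone as reference. ED15 (15% rise in developed tension) was taken from log dose-response curves. Results are mean ± SEM (n = 7) or mean ± range (n = 2).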

[14] = tested on: Canis familiaris; test: Inotropic activity determined by evaluating the % change in Diastolic Blood Pressure (DBP) at a dose of 30 ug/kg administered intravenously […]; type: functional, Canis lupus familiaris; how it was run: as §1
[15] = tested on: Canis familiaris; test: Inotropic activity determined by evaluating the % change in Diastolic Blood Pressure (DBP) at a dose of 10 ug/kg administered intravenously […]; type: functional, Canis lupus familiaris; how it was run: as §1
[16] = tested on: Canis familiaris; test: Inotropic activity determined by evaluating the % change in Systolic Blood Pressure (SBP) at a dose of 10 ug/kg administered intravenously […]; type: functional, Canis lupus familiaris; how it was run: as §1
[17] = tested on: Canis familiaris; test: Inotropic activity determined by evaluating the % change in contractile force (CF) of right ventricle at a dose of 10 ug/kg administered intravenously […]; type: functional, Canis lupus familiaris, Heart right ventricle; how it was run: as §1
[18] = tested on: Canis familiaris; test: Inotropic activity determined by evaluating the maximum rate of rise in left ventricular pressure at a dose of 10 ug/kg administered intravenously […]; type: functional, Canis lupus familiaris, Muscle tissue; how it was run: as §1
[19] = tested on: Canis familiaris; test: Inotropic activity determined by evaluating the % change in Heart Rate (HR) at a dose of 10 ug/kg administered intravenously […]; type: functional, Canis lupus familiaris; how it was run: as §1
[20] = tested on: Canis familiaris; test: Inotropic activity determined by evaluating the % change in Cardiac out put (CO)at a dose of 10 ug/kg administered intravenously […]; type: functional, Canis lupus familiaris; how it was run: as §1

| Structure (SMILES) | ED30 [1] | Change of CO [2] | Change of CF [3] | Change of HR [4] | Change of CO [5] | Change of SBP [6] | Change of CF [7] | Change of HR [8] | dP/dt [9] | Change of DBP [10] | Change of SBP [11] | dP/dt [12] | ED15 [13] | Change of DBP [14] | Change of DBP [15] | Change of SBP [16] | Change of CF [17] | dP/dt [18] | Change of HR [19] | Change of CO [20] |
| --- | --- | --- | --- | --- | --- | --- | --- | --- | --- | --- | --- | --- | --- | --- | --- | --- | --- | --- | --- | --- |
| CC1CC(=O)NN=C1c1ccc(N(C)c2ccncc2)cc1.Cl (stereo not given) | > 0.1 mg/kg | 13.3% | 41.2% | 22.8% | 8.9% | -5.5% | 13% | 2.6% | 11% | -13.9% | -0.6% | 27.5% | 18.5 µg | -3.2% |  |  |  |  |  |  |
| CC1CC(c2ccc(Nc3ccncc3)cc2)=NNC1=O.Cl (stereo not given) | 0.072 mg/kg | 23.3% | 52.9% | 17.3% | 10.3% | -14.6% | 22.5% | 4.6% | 24.2% | -26.1% | -5.9% | 43.8% | 4.7 µg | -9.8% |  |  |  |  |  |  |
| CC(Nc1ccc(C2=NNC(=O)CC2)cc1)c1ccncc1 (stereo not given) |  |  |  |  |  |  |  |  |  |  |  |  | 33 µg |  |  |  |  |  |  |  |
| O=C1CCC(c2ccc(-n3ccnc3)cc2)=NN1 [IMAZODAN] | 0.046 mg/kg | 35.5% | 83.8% | 16.1% | 26.3% | -16.9% | 42.2% | 8.1% | 22.3% | -28.3% | -9.6% | 49.3% |  | -16.5% | -8.1% | -4.8% | 13.8% | 10.3% | 3.6% | 11.2% |
| O=C1CCC(c2ccc(NCc3cccnc3)cc2)=NN1 |  |  |  |  |  |  |  |  |  |  |  |  | 86 µg |  |  |  |  |  |  |  |
| CN(c1ccc(C2=NNC(=O)CC2)cc1)c1ccccn1.Cl | > 0.1 mg/kg | 18.7% | 37.7% | 9.5% | 13.2% | -10.5% | 16.5% | 4.5% | 14.3% | -17.8% | -6.3% | 32.5% | 5.6 µg | -9.6% |  |  |  |  |  |  |
| Cl.Oc1ccc(-c2ccc(Nc3ccncc3)cc2)nn1 | 0.022 mg/kg | 7.7% | 33.7% | 4.2% | 5.4% | -22.3% | 19.9% | 2.4% | 39.6% | -27.6% | -11.9% | 57.1% | 50 µg | -20% | -7.5% | -3.6% | 11% | 20.2% | 1.3% | 1.6% |
| Cl.O=C1CCC(c2ccc(Nc3ccnc4ccccc34)cc2)=NN1 |  |  |  |  |  |  |  |  |  |  |  |  | >300 µg |  |  |  |  |  |  |  |
| CN(C)c1ccc(CNc2ccc(C3=NNC(=O)CC3)cc2)cc1 |  |  |  |  |  |  |  |  |  |  |  |  | >300 µg |  |  |  |  |  |  |  |
